This passage reports Activity and IC50 results from ChEMBL document CHEMBL1150929, “Synthesis and cytotoxic activity of pyranocoumarins of the seselin and xanthyletin series” (J Nat Prod, 1998).

Active and inactive are the calls of the source. No cut-off for these calls is given here.

For one experiment, the system named is L1210. Kind of experiment: Cell cycle arrest in mouse L1210 cells by accumulation at G1 phase after 21 hrs by flow cytometry. Format: functional, cell-based.
Settings: not given
(In general: A flow cytometer gives signals particle by particle.)
Take `CC(=O)OC1CC(C)(C)Oc2cc3oc(=O)ccc3cc21` (racemic): the outcome was inactive. For `CC1(C)CC(O)c2cc3ccc(=O)oc3cc2O1` (racemic), the result was inactive. As for `CC1(C)CC(O)c2c(ccc3ccc(=O)oc23)O1` (racemic), the outcome was inactive.

The subject of a further experiment is L1210. Kind of experiment: Cytotoxicity against mouse L1210 cells after 48 hrs by […] assay. The format is functional, cell-based. Conditions: L1210, 48 h. A digest of the protocol: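 L1210 cells grown in RPMI 1640 plus 10% fetal calf serum, 2 mM L-glutamine, penicillin/streptomycin, 10 mM HEPES (pH 7.4); exposed 48 h to nine serial drug dilutions in triplicate; microculture tetrazolium read-out; IC50 = concentration halving optical density versus untreated controls; mean of 2 independent experiments.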
Turning to `CC(=O)O[C@H]1c2c(ccc3ccc(=O)oc23)OC(C)(C)[C@H]1OC(C)=O` (racemic), the IC50 (as a rule, the midpoint of a concentration-inhibition curve) was over 100 µM. `CC(=O)O[C@H]1c2c(ccc3ccc(=O)oc23)OC(C)(C)[C@@H]1Br` (racemic): inhibition was half-maximal at 60.3 µM (IC50). In other words, the double-digit micromolar range. For `CC1(C)Oc2cc3oc(=O)ccc3cc2[C@@H](O)[C@@H]1Br` (racemic), the IC50 is over 100 µM. The same measure, in the same setting: to `CC(=O)O[C@@H]1c2cc3ccc(=O)oc3cc2OC(C)(C)[C@@H]1OC(C)=O` (racemic) belongs over 100 µM; to `CC1(C)Oc2cc3oc(=O)ccc3cc2[C@@H](O)[C@H]1O` (racemic), over 100 µM. In turn, `CC(=O)OC1CC(C)(C)Oc2cc3oc(=O)ccc3cc21` (racemic) returned an IC50 of 5 µM. Take `CC1(C)CC(OC(=O)c2ccccc2)c2c(ccc3ccc(=O)oc23)O1` (racemic): half-maximal inhibition (IC50) was put at 30.9 µM. With `CC1(C)CC(OC(=O)c2ccccc2)c2cc3ccc(=O)oc3cc2O1` (racemic), the IC50 was 90.1 µM. This IC50 lies about 2.9-fold higher than the previous one.

The compound `CC1(C)CC(OC(=O)NCCCl)c2c(ccc3ccc(=O)oc23)O1` (racemic) displayed an IC50 of 67.2 µM. This IC50 and that of the compound before are within 1.5-fold of each other. With `CC1(C)Oc2ccc3ccc(=O)oc3c2[C@H](OC(=O)c2ccccc2)[C@H]1Br` (racemic), the IC50 was 10.3 µM. This IC50 is about 6.5-fold lower than that of the compound before. On the same count and under the same terms, as for `CC1(C)Oc2ccc3ccc(=O)oc3c2[C@H](O)[C@@H]1O` (racemic), the figure is over 100 µM; as for `CC(=O)O[C@@H]1c2cc3ccc(=O)oc3cc2OC(C)(C)[C@H]1Br` (racemic), over 100 µM; as for `CC1(C)CC(O)c2cc3ccc(=O)oc3cc2O1` (racemic), 6.5 µM. On the same count and under the same terms, as for `CC1(C)CC(O)c2c(ccc3ccc(=O)oc23)O1` (racemic), the figure is 0.9 µM; as for `CC(=O)OC1CC(C)(C)Oc2ccc3ccc(=O)oc3c21` (racemic), 24.7 µM. `CC1(C)Oc2ccc3ccc(=O)oc3c2[C@H](O)[C@H]1Br` (racemic) displayed an IC50 of over 100 µM. With `CC1(C)Oc2cc3oc(=O)ccc3cc2[C@@H](OC(=O)c2ccccc2)[C@@H]1Br` (racemic), it took 36.5 µM to reach half-maximal inhibition (IC50). In other words, the double-digit micromolar range.
